CASP6 VEID inh: human caspase-6 inhibitors, primary screen, biochemical, VEID-R110 fluorescence, single point, set 2 | AID 686996, 2013 | purified caspase-6, Z-VEID-R110 cleavage fluorescence | 350,000 tested, 0.53% active | inhibition, % at 12.5 µM | P55212;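 active = mean inhibition across replicates at least about 35%, with every replicate also reaching that limit, limit read from the data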;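 also: 0% = median of neutral control wells and 100% = no fluorescence left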
Target sequence (P55212 24-179 limits assumed): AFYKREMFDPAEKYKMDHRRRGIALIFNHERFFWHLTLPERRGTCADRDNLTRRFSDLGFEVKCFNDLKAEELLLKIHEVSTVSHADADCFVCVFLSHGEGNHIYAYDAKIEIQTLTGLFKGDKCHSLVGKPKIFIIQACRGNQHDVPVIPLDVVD
Target sequence (P55212 194-293 limits assumed): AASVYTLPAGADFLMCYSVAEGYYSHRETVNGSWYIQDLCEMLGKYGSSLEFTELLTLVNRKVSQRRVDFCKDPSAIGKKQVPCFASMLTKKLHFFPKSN
NSD2 inh: NSD2 histone methyltransferase inhibitors, primary screen, biochemical, AlphaScreen, single concentration, set 2; Histone-lysine N-methyltransferase NSD2 (Homo sapiens), O96028; NSD2 peptide methylation, 120 min; inhibition, % at 12.5 µM; 310,000 tested, 0.54% active; AID 743445, 2014; in the data active = inhibition above about 50%
SIRT5 block: SIRT5 desuccinylase inhibitors, primary screen, biochemical, fluorescence imaging, single point, set 5 | NAD-dependent protein deacylase sirtuin-5, mitochondrial (Homo sapiens), Q9NXA8 | Purified SirT5, succinyl-peptide AMC, trypsin-coupled fluorescence | inhibition, % at 15 µM | 330,000 tested, 1.1% active | AID 652115, 2013; in the data active = inhibition above about 15%
UCH37 DUB inh: inhibitors of human UCH37 deubiquitinase, primary screen, biochemical, Ub-AMC cleavage, fluorescence | purified proteasome/UCH37 | inhibition, % (no concentration beside the values) | 330,000 tested, 0.33% active | AID 588478, 2011;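 active = mean inhibition over replicate wells above about 20%, limit read from the data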;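 also: 0% = compound-free wells with enzyme and 100% = wells lacking proteasome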
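Signal – fluorescence, ex 355 nm, em 460 nm · System – Proteasome-bound UCH37 · Input – 0.15 nM proteasome as dispensed · Timing – 30 min preincubation with enzyme, 25 min cleavage at room temperature · Read-out basis – percent inhibition of cleavage signal versus uninhibited and no-proteasome wells · Medium – Tris-HCl pH 7.4 with ATP-MgCl2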
FGF22 binding: binders of human FGF22 protein, primary screen, FGF22 synaptogenesis inhibitor project, biophysical, thermal shift, single point. Fibroblast growth factor 22 (Homo sapiens), Q9HCT0. recombinant FGF22 thermal shift, SYPRO orange fluorescence; percent of sucrose octasulfate shift, DMSO zero. activity (Tm shift, normalised), % at 9.99 µM. 340,000 tested, 1.5% active. AID 651658, 2012;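 active = mean Tm shift, scaled 0 neutral to 100 positive control, at about 1.3% or above, every replicate too, limit read from the data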
Target sequence (Q9HCT0 whole entry, looked up): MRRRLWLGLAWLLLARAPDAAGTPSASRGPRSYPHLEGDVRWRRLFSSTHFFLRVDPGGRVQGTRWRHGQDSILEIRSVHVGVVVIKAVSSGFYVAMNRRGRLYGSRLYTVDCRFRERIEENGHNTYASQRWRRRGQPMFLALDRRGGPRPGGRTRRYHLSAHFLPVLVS
Alpha artifact: AlphaScreen signal interference with preloaded methylated product, dose response, artefact control for NSD2 inhibitor project, biochemical, cherry-picked samples | shares compounds with NSD2 inh | AlphaScreen artifact counterscreen, preloaded methylated H4 peptide | AC35, µM (series often up to 10 µM), inactives show top-dose activity change, negative = signal loss | 1,500 tested, 9.4% active | AID 1053174, 2014; call rule not given here
Active calls of the source: *; · = no result given. Rows were chosen to be rich in hits. Some 2.6% of all compounds tested hit in one or more screens of this group.

SMILES | CASP6 VEID inh | NSD2 inh | SIRT5 block | UCH37 DUB inh | FGF22 binding | Alpha artifact
CC(C)NC(=O)N[C@H]1CC[C@H](CCNS(=O)(=O)c2ccc(Cl)cc2)O[C@@H]1CO | -1 | · | -3 | · | 0 | ·
CNC[C@@H]1OCCCC[C@H](C)Oc2ccc(NC(=O)Nc3ccc(F)cc3)cc2C(=O)N([C@H](C)CO)C[C@@H]1C | -2 | · | 2 | · | 0 | ·
CC(C(=O)Nc1ccc(O)cc1C(=O)O)N1C(=O)/C(=C\c2cccs2)SC1=S (stereo not given) | 46* | 83* | 8 | 19 | 0 | -5%
CC1=NN(c2ccc(C(=O)O)c(N)c2)C(=O)C1 | 26 | 130* | 23* | 6 | 0 | -6%
CN(C(=O)CSc1nc(-c2ccc(C(C)(C)C)cc2)c(C#N)c(=O)[nH]1)C1CCCCC1 | 35* | 60* | 17* | · | 0 | -3%
CN1CCN(C(=O)C[C@@H]2CC[C@H]3[C@@H](COC[C@H](O)CN3Cc3ccc(Oc4ccccc4)cc3)O2)CC1 | 0 | · | -4 | · | 0 | ·
C/C(=C\C(=O)c1ccccc1)Nc1ccc(O)cc1 | · | 78* | · | 6 | · | -4%
CN(CCCNC(=O)c1cc2c(Cl)nc3ccccc3c2s1)Cc1ccccc1 | -9 | 13 | -3 | 5 | 0 | ·
CCOCCCNC(=O)Cn1cc2c(n1)-c1c(oc(C(=O)N3CCCC3)c1C)CC2 | 8 | 97* | 7 | · | 0 | -8%
O=C(CNC(=O)c1cccc(Cl)c1)NN=C/C=C/c1ccccc1 | · | · | · | 4 | · | ·
C[C@@H]1CN([C@H](C)CO)C(=O)Cc2cc(NC(=O)Nc3ccc(C(F)(F)F)cc3)ccc2O[C@@H]1CN(C)Cc1ccc(C(=O)Nc2ccccc2N)cc1 | 2 | · | 0 | · | 0 | ·
O=C(NC(=S)Nc1ccccc1N1CCCC1)c1ccco1 | 4 | 74* | 1 | · | 0 | -4%
O=C1c2cccc(NCCCNCCO)c2C(=O)c2cccc(NCCCNCCO)c21 | -45 | 88* | · | · | 0 | 4.2µM*
CCc1ccc(-n2cccc2/C=C2/C(=N)N3C(=NC2=O)SN=C3S(C)(=O)=O)cc1 | · | 89* | · | 9 | · | -10%
COc1ccc(C=NNC(=O)c2ccc3ccccc3c2)cc1OS(=O)(=O)c1ccc(NC(C)=O)cc1 | · | · | · | -9 | · | ·
Cc1ccc2nc3c(c(Nc4ccc(O)cc4)c2c1)CCC3 | 3 | -2 | -3 | · | 0 | ·
N#Cc1c2nc3ccccc3nc2n2cc(NC(=O)c3ccc(F)cc3)ccc12 | 7 | 73* | 2 | -5 | 0 | -4%
Cc1cc(=O)oc(C)c1C(=O)OCC(=O)c1ccccc1 | 3 | 54* | -5 | 0 | · | -5%
OCCOCCn1c(C(CO)Nc2nc(-c3cccc(Br)c3)cs2)nc2ccccc21 (stereo not given) | · | · | · | 1 | 0 | ·
CCNC(=O)C[C@H]1CC[C@H](NS(=O)(=O)c2ccc(C)cc2)[C@@H](CO)O1 | 1 | · | -7 | · | 0 | ·
O=c1[nH]c(CN2CCCCC2)ccc1O | 22 | 65* | 4 | · | 0 | 1%
O=C(OCc1cnc(Cl)s1)c1cccs1 | -1 | 52* | -3 | 7 | 0 | 2%
CCC(=O)Nc1ccc2c(c1)C(=O)N(C)[C@H]1CC[C@H](CC(=O)N3CCCCC3)O[C@H]1CO2 | 1 | · | 1 | · | 0 | ·
Cc1ccccc1-c1noc(C23CC4CC(CC(C4)C2)C3)n1 | · | 63* | · | 4 | · | 6%
CCN(CC)CCNC(=O)c1cccc(NC(=O)C(=O)c2cc(Br)ccc2NC(C)=O)c1 | -13 | 57* | -1 | 7 | 0 | -3%
Cn1c(CSCc2ccccc2)nnc1SCC(=O)Nc1nccs1 | · | 120* | · | -1 | · | -1%
